Calls of active or inactive are those of the source. Unless noted, the calls are words filed in the database; no cut-off is given here.
Key:
[1] = molecular target: Virion infectivity factor (Human immunodeficiency virus type 1 group M subtype B (isolate NY5)(HIV-1)) (UniProt P12504); assay: Antagonist activity against HIV-1 Vif in human MT4 cells assessed as inhibition of viral infection at 50 and 100 uM measured after 16 hrs by cell-based assay; details: Human immunodeficiency virus 1
[2] = molecular target: Virion infectivity factor (Human immunodeficiency virus type 1 group M subtype B (isolate NY5)(HIV-1)) (UniProt P12504); assay: (§1) Antagonist activity against HIV-1 Vif in human MT4 cells assessed as inhibition of viral infection at 50 uM measured after 16 hrs by cell-based assay; details: Human immunodeficiency virus 1
How it was run: (§2)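 Antiviral activity was measured against wild-type HIV-1 in permissive MT-4 cells as a Vif-specificity counter-screen. RN-18 was the positive control, and cells cultured without inhibitor were the negative control. "No activity" means no inhibition at 50 µM.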

[3] = molecular target: Virion infectivity factor (Human immunodeficiency virus type 1 group M subtype B (isolate NY5)(HIV-1)) (UniProt P12504); assay: Antagonist activity against HIV-1 GFP-tagged Vif in human HEK293FT cells co-expressing HA-tagged A3G assessed as upregulation of A3G levels at 50 uM measured after 16 hrs by immunoblotting method; type: cell-based; details: Human immunodeficiency virus 1
How it was run: (§3)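 HEK293FT cells co-expressing HA-tagged A3G and either GFP-tagged Vif or Vif were incubated with or without compound (50 µM) for 16 h. Cell extracts were immunoblotted with anti-HA (A3G), anti-GFP (Vif) and anti-GAPDH antibodies. Untreated cells served as the comparison, and choline chloride was included as a negative control in the triazole series.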

[4] = molecular target: Virion infectivity factor (Human immunodeficiency virus type 1 group M subtype B (isolate NY5)(HIV-1)) (UniProt P12504); assay: Antagonist activity against HIV-1 GFP-tagged Vif in human HEK293FT cells co-expressing HA-tagged A3G assessed as downregulation of Vif expression expression at 50 uM measured after 16 hrs by immunoblotting method; type: cell-based; details: Human immunodeficiency virus 1; how it was run: as §3
HeLa = assay: Cytotoxicity against human HeLa cells at 50 uM measured after 16 hrs by MTS assay relative to DMSO control; type: cell-based
[5] = molecular target: Virion infectivity factor (Human immunodeficiency virus type 1 group M subtype B (isolate NY5)(HIV-1)) (UniProt P12504); assay: Antagonist activity against HIV-1 Vif in human H9 cells expressing A3G assessed as inhibition of viral replication by reverse transcriptase assay relative to vehicle-treated control; type: cell-based; details: Human immunodeficiency virus 1
How it was run: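 Antiviral activity was measured against wild-type HIV-1 in non-permissive (A3G-expressing) H9 cells and reported as IC50. RN-18 was the positive control, and cells cultured without inhibitor were the negative control. Selected compounds were tested across doses, and MTS cell viability was checked in parallel at 50 µM.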

[6] = molecular target: Virion infectivity factor (Human immunodeficiency virus type 1 group M subtype B (isolate NY5)(HIV-1), UniProt P12504); assay: as §1; design: species or system Human immunodeficiency virus 1; how it was run: as §2
Chain of Virion infectivity factor (P12504 whole entry): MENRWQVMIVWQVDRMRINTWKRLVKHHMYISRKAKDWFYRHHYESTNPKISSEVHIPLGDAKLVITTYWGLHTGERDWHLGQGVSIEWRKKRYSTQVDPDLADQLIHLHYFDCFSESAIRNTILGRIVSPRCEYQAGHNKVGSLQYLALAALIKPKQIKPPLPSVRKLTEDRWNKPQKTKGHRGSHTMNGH

Chain of Virion infectivity factor (Human immunodeficiency virus type 1 group M subtype B (isolate NY5)(HIV-1)) (P12504 whole entry): as above

Row | Structure (SMILES) | Activity [1] | Activity [2] | Activity [3] | Activity [4] | Activity (HeLa) | inhibition [5] | IC50 [6]
1 | COc1ccccc1NC(=O)c1ccccc1Sc1ccc([N+](=O)[O-])cc1 | inactive | inactive | Active | Active | Non-Toxic | Dose-dependent effect | –
2 | COc1ccccc1-c1noc(-c2ccccc2Sc2ccc([N+](=O)[O-])cc2)n1 | – | – | Active | Active | – | – | Not Active
3 | COc1ccccc1-n1cc(-c2ccccc2Sc2ccc([N+](=O)[O-])cc2)nn1 | – | – | Active | Active | – | – | Not Active
4 | COc1ccc(OC)c(-n2cc(-c3ccccc3S(=O)(=O)c3ccc(N)cc3)nn2)c1 | – | inactive | Active | Active | Non-Toxic | Dose-dependent effect | –

Reference: ChEMBL document CHEMBL4431339, “1,2,3-Triazoles as Amide Bioisosteres: Discovery of a New Class of Potent HIV-1 Vif Antagonists” (J Med Chem, 2016)
